Assay results from ChEMBL document CHEMBL1123202, “Imidazo[4,5-c]pyridines (3-deazapurines) and their nucleosides as immunosuppressive and antiinflammatory agents” (1986).
Active and inactive are the calls of the source. The rule behind the calls is not given here.

Assays:
Mus musculus = species on record: Mus musculus; test: Compound was tested for inhibition of mouse connective tissue cell (L) growth at a concentration of 100 uM; format: functional; conditions: for inhibition at 100 µM: Mus musculus
In short: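 D-98 (human sternal marrow) and L (mouse connective tissue) cells were cultured with compound at 100 µM, and growth inhibition was reported as %. Procedure per earlier publication.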

EL4 = test: Inhibition of lymphocyte-mediated cytolysis at a concentration of 100 uM in [51Cr]- labelled EL4 leukemia cells; format: functional; conditions: Mus musculus
D98 (Homo sapiens) = test: Compound was tested for inhibition of human sternal marrow cell (D98) growth at a concentration of 100 uM
Rattus norvegicus [1] = species on record: Rattus norvegicus; test: Dose required to produce an acute inflammatory response of the algal poly saccharide carrageenan into the pleural cavity of rat.; format: functional
Rattus norvegicus [2] = test: Dose required to produce an acute inflammatory response of the algal poly saccharide carrageenan into the pleural cavity of rat; IA is Inactive at 9 mg/kg; format: functional, organism-based; set-up: dose 9 mg/kg
Rattus norvegicus [3] = test: Dose required to produce an acute inflammatory response of the algal poly saccharide carrageenan into the pleural cavity of rat; IA is Inactive at 6 mg/kg; format: functional, organism-based; set-up: dose 6 mg/kg

Structure (SMILES)	inhibition at 100 µM (Mus musculus) [%]	inhibition at 100 µM (EL4) [%]	inhibition (D98 (Homo sapiens)) [%]	ED50 (Rattus norvegicus [1]) [mg/kg]	ED50 (Rattus norvegicus [2])	ED50 (Rattus norvegicus [3])	Inhibition (Mus musculus) [%]
OC[C@H]1O[C@@H](n2cnc3c(NCc4ccccc4)nccc32)C[C@@H]1O	37	8	18	> 9	–	–	–
OC[C@H]1OC(n2cnc3c(Cl)nccc32)[C@H](O)[C@@H]1O (stereo partly drawn)	27	< 5	76	–	inactive	–	–
c1cc2[nH]cnc2cn1	12	< 5	0	> 9	–	–	–
CN(C)c1nccc2c1ncn2[C@H]1C[C@H](O)[C@@H](CO)O1	6	< 5	0	> 9	–	–	–
Nc1nccc2c1ncn2[C@@H]1O[C@H](CO)[C@@H](O)[C@H]1O	49	80	56	3	–	–	–
CCCCCCNc1nccc2c1ncn2C1O[C@H](CO)[C@@H](O)[C@H]1O (stereo partly drawn)	41	14	8	–	–	inactive	–
[O-][n+]1ccc2c(c1)ncn2C1O[C@H](CO)[C@@H](O)[C@H]1O (stereo partly drawn)	3	< 5	5	–	inactive	–	–
CN(C)c1[nH]ccc2ncnc1-2	21	25	8	9	–	–	–
OC[C@H]1O[C@@H](n2cnc3cnccc32)[C@H](O)[C@@H]1O (stereo in doubt; 17) [listing 1 of 2 here]	–	–	–	–	–	–	3
CNc1[nH]ccc2ncnc1-2	6	< 5	18	–	–	inactive	–
Sc1[nH]ccc2ncnc1-2	38	< 5	26	8	–	–	–
OCCNc1[nH]ccc2ncnc1-2	16	< 5	3	> 9	–	–	–
CN(C)c1nccc2c1ncn2C1O[C@H](CO)[C@@H](O)[C@H]1O (stereo partly drawn)	14	10	0	> 9	–	–	–
CC1OC(n2cnc3c(N)nccc32)CC1O (stereo not drawn)	12	25	3	–	inactive	–	–
[O-][n+]1ccc2c(c1)ncn2[C@H]1C[C@H](O)[C@@H](CO)O1	13	< 5	0	–	inactive	–	–
OC[C@H]1O[C@@H](n2cnc3cnccc32)[C@H](O)[C@@H]1O (stereo in doubt; 16) [listing 1 of 2 here]	–	< 5	–	–	–	–	8
OC[C@H]1OC(n2cnc3c(S)nccc32)[C@H](O)[C@@H]1O (stereo partly drawn)	3	< 5	6	9	–	–	–
c1ccc(CNc2[nH]ccc3ncnc2-3)cc1	68	57	75	9	–	–	–
[N-]=[N+]=Nc1nccc2c1ncn2C1O[C@H](CO)[C@@H](O)[C@H]1O (stereo partly drawn)	8	< 5	4	> 9	–	–	–
OC[C@H]1O[C@@H](n2cnc3cnccc32)[C@H](O)[C@@H]1O (stereo in doubt; 17) [listing 2 of 2 here]	–	–	1	–	inactive	–	–
[N-]=[N+]=Nc1nccc2ncn([C@H]3C[C@H](O)[C@@H](CO)O3)c12	2	< 5	14	> 9	–	–	–
OCCNc1nccc2c1ncn2C1O[C@H](CO)[C@@H](O)[C@H]1O (stereo partly drawn)	3	6	0	–	–	inactive	–

Structure (SMILES)	inhibition at 100 µM (Mus musculus) [%]	inhibition at 100 µM (EL4) [%]	inhibition (D98 (Homo sapiens)) [%]	ED50 (Rattus norvegicus [1]) [mg/kg]	ED50 (Rattus norvegicus [2])	ED50 (Rattus norvegicus [3])	Inhibition (Mus musculus) [%]
OC[C@H]1O[C@@H](n2cnc3c(S)nccc32)C[C@@H]1O	8	< 5	10	–	inactive	–	–
Clc1[nH]ccc2ncnc1-2	29	< 5	6	> 9	–	–	–
Nc1[nH]ccc2ncnc1-2	24	< 5	60	8	–	–	–
Nc1nccc2c1ncn2[C@H]1C[C@H](O)[C@@H](CO)O1	0	89	18	10	–	–	–
CCNc1[nH]ccc2ncnc1-2	11	< 5	3	–	–	inactive	–
OC[C@H]1O[C@@H](n2cnc3cnccc32)C[C@@H]1O	0	< 5	6	> 9	–	–	–
OC[C@H]1OC(n2cnc3c(Nc4ccccc4)nccc32)[C@H](O)[C@@H]1O (stereo partly drawn)	18	10	4	> 9	–	–	–
OC[C@H]1OC(n2cnc3c(NCc4ccccc4)nccc32)[C@H](O)[C@@H]1O (stereo partly drawn)	38	5	32	> 9	–	–	–
CSc1nccc2c1ncn2C1O[C@H](CO)[C@@H](O)[C@H]1O (stereo partly drawn)	40	< 5	24	–	inactive	–	–
c1ccc(Nc2[nH]ccc3ncnc2-3)cc1	34	26	12	–	inactive	–	–
OC[C@H]1O[C@@H](n2cnc3c(Cl)nccc32)C[C@@H]1O	25	< 5	5	–	inactive	–	–
CSc1nccc2c1ncn2[C@H]1C[C@H](O)[C@@H](CO)O1	30	< 5	36	> 9	–	–	–
c1ccc(CSc2[nH]ccc3ncnc2-3)cc1	54	20	26	> 9	–	–	–
[N-]=[N+]=Nc1[nH]ccc2ncnc1-2	20	< 5	20	–	inactive	–	–
CSc1[nH]ccc2ncnc1-2	11	< 5	4	9	–	–	–
OC[C@H]1O[C@@H](n2cnc3c(SCc4ccccc4)nccc32)C[C@@H]1O	19	11	18	–	inactive	–	–
C[C@H]1OC(n2cnc3c(N)nccc32)[C@H](O)[C@@H]1O (stereo partly drawn)	4	32	18	–	inactive	–	–
[O-][n+]1ccc2[nH]cnc2c1	1	5	3	> 9	–	–	–
[N-]=[N+]=Nc1nccc2c1ncn2[C@H]1C[C@H](O)[C@@H](CO)O1	12	13	4	–	inactive	–	–
OC[C@H]1OC(n2cnc3c(SCc4ccccc4)nccc32)[C@H](O)[C@@H]1O (stereo partly drawn)	43	30	30	9	–	–	–
OC[C@H]1O[C@@H](n2cnc3cnccc32)[C@H](O)[C@@H]1O (stereo in doubt; 16) [listing 2 of 2 here]	–	–	13	–	inactive	–	–
